{"data": "Experimental data collected from several papers", "PLEKHA3": "PLEKHA3 (Homo sapiens, UniProt Q9HB20)", "MAPK14": "Mitogen-activated protein kinase 14 (MAPK14, Homo sapiens, UniProt Q16539)", "ADRA2C": "Alpha-2C adrenergic receptor (ADRA2C, Homo sapiens, UniProt P18825)", "Fibroblast growth factor 14": "Fibroblast growth factor 14 (Homo sapiens, UniProt Q92915)", "note": "Protocols differ between the studies behind these lines."}
{"SMILES": "CCOc1ccc(C(=O)CC(SCc2ccc(Cl)cc2)C(=O)OC)cc1 (stereo not drawn)", "target": "PLEKHA3", "test": "ligand displacement, FP", "endpoint": "Ki", "value": "17.3 µM"}
{"SMILES": "c1ccc(-c2n[nH]cc2-c2ccncc2)nc1", "target": "MAPK14", "test": "enzyme activity, inhibitor, ADP detection", "endpoint": "IC50", "value": "4.5 µM"}
{"SMILES": "Cc1cc(Oc2ncccc2CN2CCN(c3cccc(F)c3)CC2)ccc1-c1c(C)c(=O)[nH]c(=O)n1C", "target": "ADRA2C", "test": "ligand displacement, radioligand", "endpoint": "Ki", "value": "0.02 µM"}
{"SMILES": "CCOc1ccccc1C(=O)CC(SCc1ccc(Cl)cc1)C(=O)O (stereo not drawn)", "target": "PLEKHA3", "test": "ligand displacement, FP", "endpoint": "Ki", "value": "7.8 µM"}
{"SMILES": "O=C(O)c1cc(-c2ccc(-c3cc[nH]n3)cc2)c2ccc(-c3ccc(C(F)(F)F)cc3)cc2c1", "target": "ADRA2C", "test": "cell-free assay, radioligand", "endpoint": "Ki", "value": "6.5 µM"}
{"SMILES": "Cc1cc(Oc2ncccc2CN2CCN(C(c3ccccc3)c3ccccc3)CC2)ccc1-c1c(C)c(=O)[nH]c(=O)n1C", "target": "ADRA2C", "test": "ligand displacement, radioligand", "endpoint": "Ki", "value": "0.137 µM"}
{"SMILES": "CC(=O)Nc1ccc(S(=O)(=O)N2CCN(CC(O)COc3ccc4ccccc4c3)CC2)cc1 (stereo not drawn)", "target": "Fibroblast growth factor 14", "test": "binding, SPR", "endpoint": "Kd", "value": "8.53 µM"}
{"SMILES": "Cc1cc(Oc2ncccc2CN2CCN(c3ccc([N+](=O)[O-])cc3Cl)CC2)ccc1-c1c(C)c(=O)[nH]c(=O)n1C", "target": "ADRA2C", "test": "ligand displacement, radioligand", "endpoint": "Ki", "value": "0.623 µM"}
{"SMILES": "CCOc1ccc(C(=O)CC(SCc2ccc(Cl)cc2)C(=O)O)cc1OCC (stereo not drawn)", "target": "PLEKHA3", "test": "ligand displacement, FP", "endpoint": "Ki", "value": "6.81 µM"}
{"SMILES": "CC(C)=CC[C@@H](O)C1=CC(=O)c2c(O)ccc(O)c2C1=O", "target": "Interleukin-6 (IL6, Homo sapiens, UniProt P05231)", "test": "binding, BLI", "endpoint": "Kd", "value": "0.91 µM"}
{"SMILES": "Cc1cc(Oc2ncccc2CN2CCN(c3ccccc3)CC2)ccc1-c1c(C)c(=O)[nH]c(=O)n1C", "target": "ADRA2C", "test": "ligand displacement, radioligand", "endpoint": "Ki", "value": "0.0115 µM"}
{"SMILES": "C[C@H](Cc1ccc(O)c(O)c1)[C@@H](C)Cc1ccc(O)c(O)c1", "target": "pyrD (Pseudomonas aeruginosa, UniProt Q9HZF8)", "test": "binding, ITC", "endpoint": "Kd", "value": "7.5 µM"}
{"SMILES": "CCOc1ccc(-c2cc(C(=O)O)c(-c3ccc(Cl)cc3)o2)cc1", "target": "PLEKHA3", "test": "ligand displacement, FP", "endpoint": "Ki", "value": "0.55 µM"}
{"SMILES": "O=c1cc(-c2ccc([N+](=O)[O-])cc2)[nH]c2c(-c3ccc(Cl)cc3)c(Cc3ccccc3)nn12", "target": "Fibroblast growth factor 14", "test": "binding, SPR", "endpoint": "Kd", "value": "0.94 µM"}
{"SMILES": "Cn1cc(-c2ccnc3ccccc23)c(-c2ccccn2)n1", "target": "MAPK14", "test": "enzyme activity, inhibitor, ADP detection", "endpoint": "IC50", "value": "9.4 µM"}
